According to ChEMBL document CHEMBL4130443, “Targeting breast cancer stem cells by novel HDAC3-selective inhibitors” (Eur J Med Chem, 2017):
pIC50: −log10 of the molar value. Activity calls are given as the source filed them. The rule behind the calls is not given here.

Legend:
[1] = biological target: Histone deacetylase 4 (Homo sapiens) (UniProt P56524); assay: Inhibition of human HDAC4 at 1 uM using Boc-Lys(trifluoroacetyl)-AMC substrate
In short: (§1)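 Isoform profiling run by a commercial vendor with compounds at 1 µM. Values are percent inhibition, each the average of two determinations.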

Histone deacetylase 1 [2] = biological target: T1, Histone deacetylase 1 (Homo sapiens, UniProt Q13547); assay: Inhibition of human HDAC1 at 1 uM using p53 (379 to 382 residues) derived fluorogenic peptide RHKKAc; in short: as §1
Histone deacetylase 2 [3] = biological target: T2, Histone deacetylase 2 (Homo sapiens, UniProt Q92769); assay: Inhibition of human HDAC2 at 1 uM using p53 (379 to 382 residues) derived fluorogenic peptide RHKKAc; in short: as §1
[4] = biological target: T3, Protein deacetylase HDAC6 (Homo sapiens) (UniProt Q9UBN7); assay: Inhibition of human HDAC6 at 1 uM using p53 (379 to 382 residues) derived fluorogenic peptide RHKKAc; in short: as §1
T3 sequence (whole entry): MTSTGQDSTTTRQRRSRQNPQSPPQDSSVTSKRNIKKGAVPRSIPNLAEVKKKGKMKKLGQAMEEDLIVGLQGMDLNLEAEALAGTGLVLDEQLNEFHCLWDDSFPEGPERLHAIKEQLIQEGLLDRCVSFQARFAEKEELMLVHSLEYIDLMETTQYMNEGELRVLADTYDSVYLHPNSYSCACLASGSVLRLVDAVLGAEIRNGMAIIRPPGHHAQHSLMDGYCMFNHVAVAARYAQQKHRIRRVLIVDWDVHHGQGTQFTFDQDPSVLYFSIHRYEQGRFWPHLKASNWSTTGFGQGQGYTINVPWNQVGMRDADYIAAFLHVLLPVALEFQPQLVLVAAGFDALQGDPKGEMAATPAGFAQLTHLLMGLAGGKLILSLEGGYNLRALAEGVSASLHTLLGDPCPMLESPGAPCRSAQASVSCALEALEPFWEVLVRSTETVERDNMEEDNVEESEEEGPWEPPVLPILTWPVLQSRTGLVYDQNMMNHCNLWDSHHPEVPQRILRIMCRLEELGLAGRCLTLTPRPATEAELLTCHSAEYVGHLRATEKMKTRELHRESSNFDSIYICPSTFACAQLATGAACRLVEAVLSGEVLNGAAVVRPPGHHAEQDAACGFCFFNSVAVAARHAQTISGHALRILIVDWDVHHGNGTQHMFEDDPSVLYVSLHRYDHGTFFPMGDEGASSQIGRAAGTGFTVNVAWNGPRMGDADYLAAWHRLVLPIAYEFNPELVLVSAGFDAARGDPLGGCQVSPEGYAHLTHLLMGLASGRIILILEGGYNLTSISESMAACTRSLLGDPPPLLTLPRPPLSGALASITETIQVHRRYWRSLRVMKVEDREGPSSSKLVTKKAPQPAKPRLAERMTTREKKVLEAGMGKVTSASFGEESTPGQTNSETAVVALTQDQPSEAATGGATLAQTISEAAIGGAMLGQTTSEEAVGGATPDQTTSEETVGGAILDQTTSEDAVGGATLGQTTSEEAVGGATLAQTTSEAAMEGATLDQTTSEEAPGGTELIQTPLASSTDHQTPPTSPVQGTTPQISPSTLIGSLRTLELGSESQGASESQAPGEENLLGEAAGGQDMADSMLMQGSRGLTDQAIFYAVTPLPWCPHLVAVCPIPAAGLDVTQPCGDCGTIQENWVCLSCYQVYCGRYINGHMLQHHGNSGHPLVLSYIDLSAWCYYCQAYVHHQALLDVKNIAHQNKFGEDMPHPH

[5] = biological target: T4, Histone deacetylase 8 (Homo sapiens) (UniProt Q9BY41); assay: Inhibition of HDAC8 in human MDA-MB-231 cells assessed as reduction in Notch1 expression at 0.25 uM incubated for 48 hrs by Western blot method; type: cell-based
T4 sequence (whole entry): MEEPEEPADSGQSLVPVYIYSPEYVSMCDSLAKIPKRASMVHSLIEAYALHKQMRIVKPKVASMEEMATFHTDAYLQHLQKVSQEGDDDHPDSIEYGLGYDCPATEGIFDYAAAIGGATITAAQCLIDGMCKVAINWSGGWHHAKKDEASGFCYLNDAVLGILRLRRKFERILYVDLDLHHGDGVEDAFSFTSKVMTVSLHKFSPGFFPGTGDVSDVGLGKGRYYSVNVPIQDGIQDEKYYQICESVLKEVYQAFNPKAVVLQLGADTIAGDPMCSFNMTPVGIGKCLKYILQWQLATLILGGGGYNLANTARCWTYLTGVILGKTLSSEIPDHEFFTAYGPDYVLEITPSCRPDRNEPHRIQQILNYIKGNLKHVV
In short: (§2)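 Cells treated 48 h at the indicated concentrations, with a reference HDAC inhibitor at 0.25 µM as positive control on each blot. Lysed in 1% SDS, 10 mM EDTA, 50 mM Tris-HCl pH 8.1 with protease/phosphatase inhibitors, then sonicated. Equal protein by SDS-PAGE on nitrocellulose. Primary antibodies 1:1000 overnight at 4°C, HRP secondary, ECL. Blots for pan-H3 and H3K9 acetylation, tubulin acetylation and Notch1.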

[6] = biological target: T4, Histone deacetylase 8 (Homo sapiens); assay: Inhibition of human HDAC8 at 1 uM using p53 (379 to 382 residues) derived fluorogenic peptide RHKAcKAc; in short: as §1
[7] = biological target: T3, Protein deacetylase HDAC6 (Homo sapiens); assay: Inhibition of HDAC6 in human MDA-MB-231 cells assessed as increase in histone H3K9 acetylation at 0.25 uM incubated for 48 hrs by Western blot method; type: cell-based; conditions: in the assay text read “tubulin acetylation” for “histone H3K9 acetylation”; in short: as §2
[8] = biological target: Histone deacetylase 3/Nuclear receptor corepressor 2 (HDAC3/NCoR2) (Homo sapiens) (UniProt O15379+Q9Y618); assay: Inhibition of human HDAC3/NCOR2 at 1 uM using p53 (379 to 382 residues) derived fluorogenic peptide RHKKAc; type: protein-complex assay; in short: as §1
[9] = biological target: Histone deacetylase 5 (Homo sapiens) (UniProt Q9UQL6); assay: Inhibition of human HDAC5 at 1 uM using Boc-Lys(trifluoroacetyl)-AMC substrate; in short: as §1
[10] = biological target: T5, Histone deacetylase (Homo sapiens) (UniProt Q13547+O15379+Q9UBN7+Q92769+Q9UQL6+Q8WUI4+Q9BY41+Q96DB2+P56524+Q9UKV0+Q969S8); assay: Inhibition of HDAC in human MDA-MB-231 cells assessed as increase in histone H3 acetylation at 0.1 to 2.5uM incubated for 48 hrs by Western blot method; type: cell-based; in short: as §2
[11] = biological target: T5, Histone deacetylase (Homo sapiens); assay: Inhibition of HDAC in human MDA-MB-231 cells assessed as increase in histone H3K9 acetylation at 0.1 to 2.5uM incubated for 48 hrs by Western blot method; type: cell-based; in short: as §2
[12] = biological target: T3, Protein deacetylase HDAC6 (Homo sapiens); assay: Inhibition of HDAC6 in human MDA-MB-231 cells assessed as increase in histone H3K9 acetylation at 0.1 to 2.5uM incubated for 48 hrs by Western blot method; type: cell-based; conditions: in the assay text read “tubulin acetylation” for “histone H3K9 acetylation”; in short: as §2
[13] = biological target: T4, Histone deacetylase 8 (Homo sapiens); assay: Inhibition of HDAC8 in human MDA-MB-231 cells assessed as reduction in Notch1 expression at 0.1 to 2.5uM incubated for 48 hrs by Western blot method; type: cell-based; in short: as §2
[14] = biological target: T4, Histone deacetylase 8 (Homo sapiens); assay: Inhibition of HDAC8 in human MDA-MB-231 cells assessed as reduction in Notch1 expression at 2.5uM incubated for 48 hrs by Western blot method; type: cell-based; in short: as §2
[15] = biological target: Histone deacetylase 3 (Homo sapiens) (UniProt O15379); assay: Inhibition of HDAC3 in human MDA-MB-231 cells assessed as reduction in beta-catenin expression at 0.5 to 5 uM by immunoblotting; type: cell-based
In short: (§3)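 Monolayer cells treated in 5% FBS at graded concentrations. Lysed in SDS/EDTA/Tris pH 8.1 buffer, equal protein immunoblotted with primary antibodies 1:1000 overnight at 4°C. Detected by ECL for phospho-Akt, β-catenin and histone H3 pan/H3K9 acetylation.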

[16] = biological target: Histone deacetylase 3/Nuclear receptor corepressor 2 (HDAC3/NCoR2) (Homo sapiens, UniProt O15379); assay: Inhibition of human HDAC3/NCOR2 using p53 (379 to 382 residues) derived fluorogenic peptide RHKKAc; type: protein-complex assay
MDA-MB-231 [17] = assay: Effect on beta-catenin mRNA expression in human MDA-MB-231 cells at 0.5 to 5 uM by RT-PCR method; type: cell-based; conditions: mda-mb-231, 5 µM
In short: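 Monolayer cells treated at graded concentrations. Total RNA isolated with TRIzol. β-catenin mRNA assessed by RT-PCR with β-actin as reference.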

MDA-MB-231 [18] = assay: Cytotoxicity in human MDA-MB-231 cells assessed as reduction in cell viability incubated for 24 to 72 hrs by MTT assay; type: functional, cell-based
In short: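 MDA-MB-231 seeded 5,000 cells/well with 10% FBS, left overnight, then exposed to agents in 5% FBS for 24, 48 and 72 h. MTT added for 1 h, dye dissolved in DMSO, absorbance at 560 nm. Viability given as percent of the matching vehicle-treated control. N = 6.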

Histone deacetylase 2 [19] = biological target: T2, Histone deacetylase 2; assay: Inhibition of human HDAC2 using p53 (379 to 382 residues) derived fluorogenic peptide RHKKAc
[20] = biological target: Histone deacetylase 3 (Homo sapiens) (UniProt O15379); assay: Inhibition of HDAC3 in human MDA-MB-231 cells assessed as increase in histone H3 acetylation at 0.5 to 5 uM by immunoblotting; type: cell-based; in short: as §3
MDA-MB-231 [21] = assay: Inhibition of colony formation of human MDA-MB-231 cells incubated for 48 hrs by crystal violet staining based assay; conditions: MDA-MB-231, 48 h
MDA-MB-231 [22] = assay: Growth inhibition of human MDA-MB-231 cells incubated for 48 to 72 hrs by crystal violet staining based assay; type: functional, cell-based
In short: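 Cells plated at 5000/well and left overnight, then treated in 5% FBS for 24, 48 and 72 h. Washed with PBS, stained 20 min with 0.5% crystal violet in 20% methanol, stain solubilized in 2% SDS, absorbance read at 550. Growth inhibition calculated as (1-Nt/Nc) x 100 against vehicle wells. N = 6.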

MDA-MB-231 [23] = assay: Inhibition of mammosphere formation of human MDA-MB-231 cells incubated for 7 days; conditions: MDA-MB-231, 168 h
[24] = biological target: Histone deacetylase 3 (Homo sapiens) (UniProt O15379); assay: Inhibition of HDAC3 in human MDA-MB-231 cells assessed as reduction in Akt phosphorylation at 0.5 to 5 uM by immunoblotting; type: cell-based; in short: as §3
Histone deacetylase 1 [25] = biological target: T1, Histone deacetylase 1; assay: Inhibition of human HDAC1 using p53 (379 to 382 residues) derived fluorogenic peptide RHKKAc

Histone deacetylase 4 (Homo sapiens), sequence (P56524 whole entry, canonical isoform): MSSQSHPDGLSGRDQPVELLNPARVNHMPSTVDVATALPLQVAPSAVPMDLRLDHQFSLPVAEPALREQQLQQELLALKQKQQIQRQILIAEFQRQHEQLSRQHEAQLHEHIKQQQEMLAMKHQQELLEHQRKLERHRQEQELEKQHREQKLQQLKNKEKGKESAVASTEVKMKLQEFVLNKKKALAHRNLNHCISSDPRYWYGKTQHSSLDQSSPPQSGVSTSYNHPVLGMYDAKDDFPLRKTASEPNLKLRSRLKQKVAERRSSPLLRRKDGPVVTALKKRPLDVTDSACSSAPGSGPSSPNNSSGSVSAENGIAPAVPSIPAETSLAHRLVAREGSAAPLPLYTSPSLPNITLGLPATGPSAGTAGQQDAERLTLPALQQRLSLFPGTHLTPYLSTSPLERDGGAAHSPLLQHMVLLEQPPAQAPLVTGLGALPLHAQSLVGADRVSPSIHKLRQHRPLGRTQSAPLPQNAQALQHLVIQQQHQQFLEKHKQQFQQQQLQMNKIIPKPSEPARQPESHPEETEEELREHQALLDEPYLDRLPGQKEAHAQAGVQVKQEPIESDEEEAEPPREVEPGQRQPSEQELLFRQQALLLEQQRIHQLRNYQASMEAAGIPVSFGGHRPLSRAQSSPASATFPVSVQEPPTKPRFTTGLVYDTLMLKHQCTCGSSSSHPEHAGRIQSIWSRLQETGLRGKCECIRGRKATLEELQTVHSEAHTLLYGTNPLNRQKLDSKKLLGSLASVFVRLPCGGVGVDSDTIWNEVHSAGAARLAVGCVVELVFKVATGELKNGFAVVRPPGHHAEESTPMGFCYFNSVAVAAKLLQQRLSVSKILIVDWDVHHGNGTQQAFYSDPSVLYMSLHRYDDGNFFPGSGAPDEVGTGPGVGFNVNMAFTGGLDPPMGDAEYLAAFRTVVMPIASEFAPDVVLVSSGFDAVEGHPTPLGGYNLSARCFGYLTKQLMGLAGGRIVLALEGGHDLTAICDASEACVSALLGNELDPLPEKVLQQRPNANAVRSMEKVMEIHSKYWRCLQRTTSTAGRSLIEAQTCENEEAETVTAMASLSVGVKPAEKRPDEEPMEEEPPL
Histone deacetylase 5 (Homo sapiens), sequence (Q9UQL6 whole entry): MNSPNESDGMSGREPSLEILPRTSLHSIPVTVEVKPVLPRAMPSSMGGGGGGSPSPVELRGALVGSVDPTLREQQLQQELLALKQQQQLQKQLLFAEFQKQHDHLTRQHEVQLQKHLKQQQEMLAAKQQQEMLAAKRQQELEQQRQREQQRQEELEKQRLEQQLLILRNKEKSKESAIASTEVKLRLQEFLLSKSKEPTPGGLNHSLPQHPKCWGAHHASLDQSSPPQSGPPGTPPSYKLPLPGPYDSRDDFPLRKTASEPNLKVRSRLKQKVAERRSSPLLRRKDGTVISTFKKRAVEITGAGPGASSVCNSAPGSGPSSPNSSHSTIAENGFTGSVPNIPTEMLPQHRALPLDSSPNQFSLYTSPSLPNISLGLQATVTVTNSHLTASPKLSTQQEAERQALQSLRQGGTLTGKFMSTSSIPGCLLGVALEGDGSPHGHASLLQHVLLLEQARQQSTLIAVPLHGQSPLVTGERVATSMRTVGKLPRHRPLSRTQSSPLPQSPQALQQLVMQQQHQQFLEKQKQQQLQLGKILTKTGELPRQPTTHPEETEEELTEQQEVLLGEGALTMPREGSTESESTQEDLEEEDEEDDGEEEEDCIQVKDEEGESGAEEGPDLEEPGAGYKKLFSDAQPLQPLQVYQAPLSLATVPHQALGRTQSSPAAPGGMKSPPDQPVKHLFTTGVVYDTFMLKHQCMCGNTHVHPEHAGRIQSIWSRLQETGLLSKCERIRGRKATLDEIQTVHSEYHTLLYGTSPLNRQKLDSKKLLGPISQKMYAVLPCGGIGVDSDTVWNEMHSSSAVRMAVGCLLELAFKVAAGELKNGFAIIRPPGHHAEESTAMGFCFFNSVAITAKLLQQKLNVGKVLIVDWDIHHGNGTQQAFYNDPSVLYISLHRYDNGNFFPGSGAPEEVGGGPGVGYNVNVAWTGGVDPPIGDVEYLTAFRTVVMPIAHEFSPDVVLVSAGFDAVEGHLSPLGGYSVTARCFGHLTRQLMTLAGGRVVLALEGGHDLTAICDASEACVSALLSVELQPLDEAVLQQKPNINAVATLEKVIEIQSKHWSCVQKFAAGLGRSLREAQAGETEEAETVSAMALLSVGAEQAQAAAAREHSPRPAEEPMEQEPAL
T1 sequence (Q13547 whole entry, the tested form may be a part): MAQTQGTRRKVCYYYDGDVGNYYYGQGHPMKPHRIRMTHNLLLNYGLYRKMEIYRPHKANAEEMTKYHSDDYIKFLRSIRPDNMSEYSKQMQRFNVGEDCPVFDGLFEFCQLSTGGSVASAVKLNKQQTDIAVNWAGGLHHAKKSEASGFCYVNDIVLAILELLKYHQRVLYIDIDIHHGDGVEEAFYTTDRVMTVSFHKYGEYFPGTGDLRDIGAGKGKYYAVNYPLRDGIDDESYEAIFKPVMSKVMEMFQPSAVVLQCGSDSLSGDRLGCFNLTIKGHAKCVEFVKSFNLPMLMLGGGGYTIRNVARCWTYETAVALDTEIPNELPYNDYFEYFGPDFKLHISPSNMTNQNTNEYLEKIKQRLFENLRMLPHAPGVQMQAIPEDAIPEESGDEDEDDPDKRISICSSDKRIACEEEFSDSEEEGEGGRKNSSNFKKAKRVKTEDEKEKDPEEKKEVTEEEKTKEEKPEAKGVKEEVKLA
Histone deacetylase 3 (Homo sapiens), sequence (O15379 whole entry, the tested form may be a part): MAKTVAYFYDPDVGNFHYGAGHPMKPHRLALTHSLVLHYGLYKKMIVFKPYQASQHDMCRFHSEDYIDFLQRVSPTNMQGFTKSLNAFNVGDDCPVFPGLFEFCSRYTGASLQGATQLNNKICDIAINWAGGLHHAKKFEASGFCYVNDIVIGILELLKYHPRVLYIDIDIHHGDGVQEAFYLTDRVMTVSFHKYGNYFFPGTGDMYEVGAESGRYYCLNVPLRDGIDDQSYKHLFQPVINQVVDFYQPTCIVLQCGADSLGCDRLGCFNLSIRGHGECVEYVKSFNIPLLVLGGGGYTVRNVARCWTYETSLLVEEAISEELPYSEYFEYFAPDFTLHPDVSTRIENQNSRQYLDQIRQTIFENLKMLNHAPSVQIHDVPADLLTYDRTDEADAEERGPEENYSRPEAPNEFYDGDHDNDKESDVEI
T2 sequence (Q92769 whole entry, the tested form may be a part): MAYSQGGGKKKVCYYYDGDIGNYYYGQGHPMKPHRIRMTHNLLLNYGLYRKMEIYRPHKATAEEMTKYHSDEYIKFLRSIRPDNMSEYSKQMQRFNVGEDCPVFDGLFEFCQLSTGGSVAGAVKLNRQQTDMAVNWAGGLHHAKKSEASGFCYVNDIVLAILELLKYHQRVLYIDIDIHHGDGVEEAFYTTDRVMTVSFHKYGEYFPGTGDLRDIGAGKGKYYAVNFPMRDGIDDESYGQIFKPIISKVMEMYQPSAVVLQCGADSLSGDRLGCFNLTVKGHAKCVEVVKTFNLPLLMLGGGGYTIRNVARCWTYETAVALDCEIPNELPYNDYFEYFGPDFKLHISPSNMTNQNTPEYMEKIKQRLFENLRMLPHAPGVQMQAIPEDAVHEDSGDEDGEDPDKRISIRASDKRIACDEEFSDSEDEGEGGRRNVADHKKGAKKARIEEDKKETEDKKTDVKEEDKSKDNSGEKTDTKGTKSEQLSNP

Row | inhibition [1] | inhibition (Histone deacetylase 1 [2]) | inhibition (Histone deacetylase 2 [3]) | inhibition [4] | inhibition [6] | inhibition [8] | inhibition [9] | inhibition [10] | inhibition [11] | inhibition [12] | Compound | also measured
1 | 21% | 95% | 72% | 100% | 87% | 93% | 0% |  |  |  | CC(C)[C@H](C(=O)Nc1ccc(C(=O)NO)cc1)c1ccccc1 | inhibition [5]: Active; inhibition [7]: Active
2 | 0% | 55% | 31% | 20% | 7% | 30% | 0% | Active | Active | inactive | CC(C)[C@H](C(=O)Nc1ccc(C(=O)Nc2ccccc2N)cc1)c1ccccc1 | inhibition [13]: inactive
3 | 9% | 80% | 57% | 16% | 38% | 76% | 9% | Active | Active | inactive | CC(C)[C@@H](C(=O)Nc1ccc(C(=O)Nc2ccccc2N)cc1)c1ccccc1 | inhibition [14]: Active
4 |  |  |  |  |  |  |  |  |  |  | Nc1cc(F)ccc1NC(=O)c1ccc(NC(=O)Cc2ccccc2)cc1 | inhibition [15]: Dose-dependent effect; pIC50 [16]: 6.74; Activity (MDA-MB-231 [17]): Non-Toxic; pIC50 (MDA-MB-231 [18]): ≤ 5.00; pIC50 (Histone deacetylase 2 [19]): 5.49; inhibition [20]: Dose-dependent effect; pIC50 (MDA-MB-231 [21]): 6.00 to 6.30; pIC50 (MDA-MB-231 [22]): ≤ 5.00; pIC50 (MDA-MB-231 [23]): 6.00 to 6.30; inhibition [24]: Dose-dependent effect; pIC50 (Histone deacetylase 1 [25]): 5.64
